Source: PubChem
Most compounds without a hit are left out; they make up all but 1.4% or so of the library.
EBNA-1 inhibitor: EBNA-1 DNA-binding inhibitors, primary screen, biochemical, fluorescence polarization; inhibition, % at 14.8 µM; 300,000 tested, 0.34% active; AID 1950, 2009; in the data active = inhibition above about 28%
NS3 helicase inh: inhibitors of HCV NS3 helicase, primary screen, biochemical, Cy5 molecular beacon fluorescence; inhibition, % at 10.9 µM; NS3 helicase DNA unwinding; AID 1800, 2009; 290,000 tested, 0.56% active;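 active = inhibition above the mean of all tested compounds plus 3 SD, set per campaign, cut at about 35% in these data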;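 also: 0% = DMSO wells and 100% = thioflavine S control wells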
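test system = hepatitis C virus NS3 helicase domain fragment enzyme | reagent = annealed dual-labelled DNA beacon duplex, ATP-started | times = 1 h at 25 °C | detection = Cy5 fluorescence, 0 and 60 min reads | read-out basis = percent inhibition from t60/t0 fluorescence ratio | control set = DMSO and thioflavine S | replication = one well per compound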
core dimer inh: inhibitors of HCV core protein dimerization, primary screen, biochemical, TR-FRET, high-throughput; inhibition, % at 5 µM; TR-FRET GST/Flag-core106 dimerization, 1536-well; 300,000 tested, 0.33% active; AID 1899, 2009;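 active = inhibition above the mean of all tested compounds plus 3 SD, set per screening campaign, cut at about 45% in these data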
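Assay system: GST-tagged and Flag-tagged HCV core protein residues 1-106 / Times: compound-protein-antibody incubation 4 h at 22.5 °C / Signal: time-resolved FRET, ex 340 nm, em 617 and 671 nm / Evaluation: % inhibition based on acceptor/donor emission ratio / Benchmarks: wells lacking GST-core106 and wells with excess unlabelled core106 / Repeats: singlicate, one well per compound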
ZTA counter: ZTA (EBV) inhibition in EBNA-1 counter-screen | 320,000 tested, 0.15% active | P03206 | ZTA-DNA binding, fluorescence polarization | inhibition, % at 11 µM | AID 2234; in the data active = inhibition above about 33%
Target sequence (P03206 whole entry, looked up): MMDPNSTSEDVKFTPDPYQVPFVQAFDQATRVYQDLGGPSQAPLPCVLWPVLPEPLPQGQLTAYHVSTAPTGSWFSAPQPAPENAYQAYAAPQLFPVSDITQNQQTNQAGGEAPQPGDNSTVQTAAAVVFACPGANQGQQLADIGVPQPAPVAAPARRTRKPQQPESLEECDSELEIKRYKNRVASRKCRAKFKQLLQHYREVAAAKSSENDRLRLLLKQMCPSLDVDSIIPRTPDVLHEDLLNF
UBC9 SUMO inh: inhibitors of in vitro SUMOylation cascade, primary screen, biochemical, HTRF, uHTS; HTRF SUMOylation assay, SAE1/SAE2 + UBC9; inhibition, % at 35 µM; 290,000 tested, 0.36% active; AID 2006, 2009; in the data active = inhibition above about 50%, passing the limit was not always enough
Target sequence (P63279 whole entry, looked up): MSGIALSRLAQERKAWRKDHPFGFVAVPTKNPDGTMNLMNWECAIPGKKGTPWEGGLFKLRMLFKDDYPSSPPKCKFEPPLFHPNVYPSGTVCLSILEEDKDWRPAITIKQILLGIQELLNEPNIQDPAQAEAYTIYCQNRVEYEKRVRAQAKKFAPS
NS3 helicase cf: HCV NS3 helicase inhibitors, retest, confirmation, biochemical, Cy5 molecular beacon fluorescence, triplicate | shares compounds with NS3 helicase inh | NS3 helicase DNA unwinding | inhibition, % at 10.9 µM | 1,600 tested, 31% active | AID 1943, 2009;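 active = inhibition above the mean of all tested compounds plus 3 SD, cutoff set per campaign, cut at about 36% in these data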
DNA FID counter: compounds displacing fluorescent DNA intercalator, artefact control for HCV NS3 helicase inhibitor project, biochemical, FID fluorescence, triplicate | shares compounds with NS3 helicase inh | DNA fluorescent intercalator displacement | inhibition, % at 7.9 µM | 1,600 tested, 4% active | AID 1945, 2009; in the data active = inhibition above about 37%;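 also: 0% = vehicle and 100% = reference compound; higher means more displacement of ethidium bromide from the DNA hairpin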
* hit, by the source's call.

Results for NC(=O)c1sc2nc3c(c(-c4ccco4)c2c1N)CCC3 ?
EBNA-1 inhibitor: -9; NS3 helicase inh: 58*; core dimer inh: 2; ZTA counter: -6; UBC9 SUMO inh: 50; NS3 helicase cf: -27; DNA FID counter: 8

What do the screens show for `O=C(NN=C1C2CC3CC(C2)CC1C3)c1ccncc1`?
EBNA-1 inhibitor: -8; NS3 helicase inh: -3; core dimer inh: -2; ZTA counter: 3; UBC9 SUMO inh: 19

What do the screens show for `O=C(Nc1cc(S(=O)(=O)Nc2ccc(Cl)cc2)ccc1O)c1ccc(S(=O)(=O)N2CCCCCC2)cc1`?
EBNA-1 inhibitor: 12; NS3 helicase inh: 45*; core dimer inh: 24; ZTA counter: 4; UBC9 SUMO inh: 2; NS3 helicase cf: -26; DNA FID counter: 3

What do the screens show for `COc1ccccc1/C=C1\SC(=S)N(CCC(=O)Nc2ccc(C(=O)O)c(O)c2)C1=O`?
EBNA-1 inhibitor: 19; NS3 helicase inh: 3; core dimer inh: 9; ZTA counter: 12; UBC9 SUMO inh: 9

What do the screens show for `Cc1cc(O)c(C(=O)/C=C/c2ccccc2Br)c(=O)o1`?
EBNA-1 inhibitor: -1; NS3 helicase inh: 48*; core dimer inh: 13; ZTA counter: -4; UBC9 SUMO inh: 10; NS3 helicase cf: 17; DNA FID counter: 7

What do the screens show for `Oc1ccc(/C=N\Nc2cc(N3CCOCC3)nc(N3CCOCC3)n2)c(O)c1`?
EBNA-1 inhibitor: -3; NS3 helicase inh: -2; core dimer inh: -19; ZTA counter: -11; UBC9 SUMO inh: inconclusive

What do the screens show for `COc1ccc(C(=O)CCC(=O)Nc2cc(Cl)c(O)c(Cl)c2)cc1`?
EBNA-1 inhibitor: -16; NS3 helicase inh: 7; core dimer inh: -8; ZTA counter: 0; UBC9 SUMO inh: -14

What do the screens show for `O=C(NCCc1ccc(Cl)cc1)C1COc2ccccc2O1` (stereo not drawn)?
EBNA-1 inhibitor: 6; NS3 helicase inh: -8; core dimer inh: 6; ZTA counter: 7; UBC9 SUMO inh: 8

What do the screens show for `COc1cc(-c2c(C#N)c(N)nc3[nH]c(=S)[nH]c(=O)c23)ccc1O`?
EBNA-1 inhibitor: -9; NS3 helicase inh: -1; core dimer inh: 3; ZTA counter: 4; UBC9 SUMO inh: 4

Results for O=C(OCN1C(=O)c2ccccc2C1=O)c1ccccc1 ?
EBNA-1 inhibitor: -3; NS3 helicase inh: 5; core dimer inh: 3; ZTA counter: 6; UBC9 SUMO inh: 3

How did CCCc1cc(=O)oc2cc(OCC(=O)NC(Cc3c[nH]c4ccc(O)cc34)C(=O)O)c(Cl)cc12 (stereo not drawn) do in these assays?
EBNA-1 inhibitor: -12; NS3 helicase inh: 53*; core dimer inh: -6; ZTA counter: 6; UBC9 SUMO inh: 22; NS3 helicase cf: -19; DNA FID counter: -12

Results for O=C(/C=C/c1ccco1)Nc1sc2c(c1C(=O)O)CCC2 ?
EBNA-1 inhibitor: -3; NS3 helicase inh: 47*; core dimer inh: -6; ZTA counter: -8; UBC9 SUMO inh: -8; NS3 helicase cf: 19; DNA FID counter: 19

How did O=C(O)C1Nc2c(C(=O)N3CCOCC3)cccc2C2C=CCC12 (stereo not drawn) do in these assays?
EBNA-1 inhibitor: 12; NS3 helicase inh: 27; core dimer inh: 12; ZTA counter: 14; UBC9 SUMO inh: 30

How did O=C(Nc1cc(C(F)(F)F)ccc1N1CCOCC1)C1Cc2ccccc2CN1C(=O)c1ccco1 (stereo not drawn) do in these assays?
EBNA-1 inhibitor: -4; NS3 helicase inh: 57*; core dimer inh: 7; ZTA counter: 1; UBC9 SUMO inh: 30; NS3 helicase cf: -7; DNA FID counter: -23

What do the screens show for `O=C(c1ccccc1Cl)N1N=C(c2cccs2)CC1c1cccc(O)c1` (stereo not drawn)?
EBNA-1 inhibitor: 7; NS3 helicase inh: -3; core dimer inh: 0; ZTA counter: 2; UBC9 SUMO inh: 6
